The record followed here is ChEMBL document CHEMBL1145359, “Synthesis and anticonvulsant activity of 4-(2-(2,6-dimethylphenylamino)-2-oxoethylamino)-N-(substituted)butanamides: a pharmacophoric hybrid approach” (Bioorg Med Chem Lett, 2007).

Each structure is given as a SMILES string. The source made the active and inactive calls.

Data set [1] deals with Mus musculus. Description: Anticonvulsant activity against subcutaneous pentylenetetrazole-induced seizure in mouse at 300 mg/kg, ip after 0.5 hrs. It counts as functional, organism-based. Further details: dose 300 mg/kg. The method, boiled down:
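Intraperitoneal dosing in mice at 30, 100 or 300 mg/kg, followed 0.5 h later by a subcutaneous pentylenetetrazole challenge, scoring protection against seizures (a seizure-threshold test). The value recorded is the minimum dose active in half or more of the mice. A dash means no activity at 300 mg/kg. A vehicle-treated control group was included.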

The test system of data set [2] is Mus musculus. Briefly: Anticonvulsant activity against maximal-electroshock-induced seizure in mouse at 100 mg/kg, ip after 0.5 hrs. It counts as functional, organism-based. Further details: dose 100 mg/kg. The method, boiled down:
(§1)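 Mice received the compound intraperitoneally at 30, 100 or 300 mg/kg and were challenged with maximal electroshock 0.5 h later, scoring prevention of seizure spread. The value recorded is the minimum dose protecting half or more of the mice. A dash means no activity up to 300 mg/kg. A vehicle-treated control group was included.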

Data set [3] deals with Mus musculus. Description: Anticonvulsant activity against subcutaneous picrotoxin-induced seizure in mouse at 30 mg/kg, ip after 0.5 hrs. It counts as functional, organism-based. Details: dose 30 mg/kg. In outline: (§2)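 Mice given intraperitoneal doses of 30, 100 and 300 mg/kg, with a vehicle-only control, then challenged with subcutaneous picrotoxin. Protection assessed at 0.5 h and 4 h after dosing. Recorded value is the lowest dose protecting half or more of the animals; a dash means no activity at 300 mg/kg.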

Data set [4] deals with Mus musculus. Briefly: Anticonvulsant activity against subcutaneous picrotoxin-induced seizure in mouse at 30 mg/kg, ip after 4 hrs. It counts as functional, organism-based. Further details: dose 30 mg/kg. In outline:
as §2

The test system of data set [5] is Mus musculus. Description: Acute neurotoxicity in mouse at 300 mg/kg, ip after 0.5 hrs by rotarod test. The class given is toxicity, organism-based. Further details: dose 300 mg/kg, route intraperitoneal. As to conditions: in vivo. The method, boiled down:
(§3)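 Mice dosed intraperitoneally at 30, 100 and 300 mg/kg; motor impairment scored at 0.5 h and 4 h after dosing. The value recorded is the minimum dose at which the effect appeared in half or more of the mice. A dash means no effect at the top dose of 300 mg/kg. A vehicle-treated control group was included.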

Data set [6] deals with Mus musculus. Description: Acute neurotoxicity in mouse at 300 mg/kg, ip after 4 hrs by rotarod test. The class given is toxicity, organism-based. Further details: dose 300 mg/kg, route intraperitoneal. The note with it: in vivo. In outline:
as §3

In data set [7] the test system is Mus musculus. Description: Acute neurotoxicity in mouse at 100 mg/kg, ip after 4 hrs by rotarod test. Details: dose 100 mg/kg, route intraperitoneal. The class given is toxicity, organism-based. The note with it: in vivo. The method, boiled down:
as §3
In general terms: The rotarod test checks motor coordination on a turning rod.

Data set [8] relates to Mus musculus. Description: Anticonvulsant activity against maximal-electroshock-induced seizure in mouse at 30 mg/kg, ip after 0.5 hrs. Further details: dose 30 mg/kg. The class given is functional, organism-based. In outline:
as §1

For data set [9], the system named is Mus musculus. Description: Anticonvulsant activity against subcutaneous picrotoxin-induced seizure in mouse at 300 mg/kg, ip after 4 hrs. It counts as functional, organism-based. Further details: dose 300 mg/kg. The method, boiled down:
as §2

Data set [10] has as its system Mus musculus. Briefly: Acute neurotoxicity in mouse at 100 mg/kg, ip after 0.5 hrs by rotarod test. The class given is toxicity, organism-based. Further details: dose 100 mg/kg, route intraperitoneal. The note with it: in vivo. The method, boiled down:
as §3

For data set [11], the system named is Mus musculus. Briefly: Anticonvulsant activity against subcutaneous picrotoxin-induced seizure in mouse at 10 mg/kg, ip after 0.5 hrs. The class given is functional, organism-based. Details: dose 10 mg/kg.
In data set [12] the test system is Mus musculus. Description: Anticonvulsant activity against subcutaneous pentylenetetrazole-induced seizure in mouse at 30 mg/kg, ip after 0.5 hrs. The class given is functional, organism-based. Further details: dose 30 mg/kg. In outline:
(§4)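 Mice dosed intraperitoneally at 30, 100 and 300 mg/kg, with a vehicle-treated control, then challenged with subcutaneous pentylenetetrazole to detect elevation of seizure threshold. Read 0.5 h after dosing.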

Data set [13] deals with Mus musculus. Briefly: Anticonvulsant activity against subcutaneous picrotoxin-induced seizure in mouse at 100 mg/kg, ip after 0.5 hrs. It counts as functional, organism-based. Further details: dose 100 mg/kg. The method, boiled down: as §2
Data set [14] concerns Mus musculus. Briefly: Anticonvulsant activity against subcutaneous picrotoxin-induced seizure in mouse at 100 mg/kg, ip after 4 hrs. The class given is functional, organism-based. Further details: dose 100 mg/kg. The method, boiled down:
as §2

In data set [15] the test system is Mus musculus. Description: Anticonvulsant activity against maximal-electroshock-induced seizure in mouse at 300 mg/kg, ip after 0.5 hrs. It counts as functional, organism-based. Further details: dose 300 mg/kg. In outline: as §1
In data set [16] the test system is Mus musculus. Description: Anticonvulsant activity against subcutaneous pentylenetetrazole-induced seizure in mouse at 100 mg/kg, ip after 0.5 hrs. Further details: dose 100 mg/kg. It counts as functional, organism-based. In outline: as §4

As for `Cc1cccc(C)c1NC(=O)CNCCCC(=O)Nc1ccccc1Br`, in [1], the result was inactive. In addition, the result in [2], in data set [3] and in [4] was Active. Also, the outcome in [5] and in data set [6] was Active.
Take `O=C1NC(=O)C(c2ccccc2)(c2ccccc2)N1` [PHENYTOIN]: the result in data set [7] and in data set [10] was Active. Further, the result in data set [1] and in data set [9] was inactive. In addition, the result in data set [8] was Active.
Regarding `Cc1cccc(C)c1NC(=O)CCCNCC(=O)Nc1c(C)cccc1C`, the result in [2], in [4], in [11] and in data set [12] was Active. The Activity entry in data set [5] is on record as “Active”; in [6] it was “Not Active”.
Regarding `Cc1ccc(NC(=O)CCCNCC(=O)Nc2c(C)cccc2C)c(C)c1`, the result in data set [1], in data set [2], in [13] and in data set [14] was Active. The outcome in data set [5] and in data set [6] was Active.
With `Cc1cccc(C)c1NC(=O)CNCCCC(=O)N(c1ccccc1)c1ccccc1`, the result in data set [15], in data set [9] and in data set [13] was Active. In addition, the outcome in data set [1] was inactive. The Activity entry in data set [5] is “Active”; in data set [6] it was “Not Active”.
`Cc1cccc(C)c1NC(=O)CNCCCC(=O)Nc1ccccc1`: the outcome in [1] and in [9] was inactive. The outcome in [2] and in data set [13] was Active. The outcome in data set [5] and in data set [6] was Active.
Regarding `Cc1cccc(C)c1NC(=O)CNCCCC(=O)N1CCCCC1`, the outcome in [1] and in [9] was inactive. Besides, the result in [2] and in [13] was Active. The outcome in data set [10] and in data set [6] was Active.
`Cc1cccc(C)c1NC(=O)CNCCCC(=O)O`: the result in data set [1] was inactive. The result in [2], in [3] and in data set [14] was Active. Besides, the Activity result in data set [5] is on record as “Active”; in data set [6], “Not Active”.
In the case of `CCCCN(CCCC)C(=O)CCCNCC(=O)Nc1c(C)cccc1C`, the outcome in data set [1] was inactive. The outcome in [2], in [3] and in data set [14] was Active. For the same compound, the figures for the Activity result in data set [5] and in [6] were “Active” and “Not Active”, respectively.
Take `Cc1cccc(C)c1NC(=O)CNCCCC(=O)N1CCN(c2cccc(C(F)(F)F)c2)CC1`: the result in [15] and in data set [1] was inactive. The outcome in [3] and in data set [14] was Active. Also, the Activity entry in data set [5] and in data set [6] was “Not Active” each time.
With `Cc1cccc(NC(=O)CCCNCC(=O)Nc2c(C)cccc2C)c1`, the outcome in [15] and in [1] was inactive. For the same compound, the outcome in data set [3] and in data set [14] was Active. Moreover, the values for the Activity entry in data set [5] and in data set [6] were “Active” and “Not Active”, respectively.
Regarding `Cc1cccc(C)c1NC(=O)CNCCCC(=O)Nc1cccc(Cl)c1C`, the result in [1] was inactive. The outcome in data set [2], in data set [13] and in data set [14] was Active. For the same compound, the Activity result is reported as “Active” in data set [5] and “Not Active” in data set [6].
Take `Cc1cccc(C)c1NC(=O)CNCCCC(=O)N1CCC(C)CC1`: the result in [15] and in data set [1] was inactive. Also, the outcome in data set [7] and in data set [10] was Active. Moreover, the result in data set [13] and in data set [14] was Active.
On to `CCC1(C)CC(=O)NC1=O` (centres undefined) [ETHOSUXIMIDE], for which the outcome in [15] and in data set [9] was inactive. Also, in data set [16], the outcome was Active. The Activity result in [5] and in [6] was “Not Active” each time.
Consider `CCC1(c2ccccc2)C(=O)NC(=O)NC1=O` [PHENOBARBITAL], for which the outcome in data set [2], in data set [3], in [12] and in data set [14] was Active. Moreover, the result in [10] and in [6] was Active.
With `Cc1cccc(C)c1NC(=O)CNCCCC(=O)N(C)C`, the result in data set [15] and in data set [1] was inactive. Further, the outcome in data set [13] and in data set [14] was Active. Besides, the Activity result in [5] is recorded as “Not Active”; in data set [6], “Active”.
